Key:
[1] = Cytotoxicity against human Molt4/C8 cells; format: functional, cell-based; conditions: MOLT-4
CCRF-CEM = experiment: Cytotoxicity against human CEM cells; format: functional, cell-based
L1210 = experiment: Cytotoxicity against mouse L1210 cells; format: functional, cell-based
Mus musculus [2] = experiment: Mortality in mouse at 300 mg/kg, ip after 4 hrs; format: ADME, organism-based; design: dose 300 mg/kg, route intraperitoneal; conditions: in vivo
Procedure, shortened: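 Mice dosed intraperitoneally at 30, 100 and 300 mg/kg; animals observed for death at 0.5 and 4 h after injection as part of a short-term toxicity screen.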

Mus musculus [3] = experiment: Neurotoxicity in mouse at 300 mg/kg, ip after 4 hrs by rotating rod method; format: toxicity, organism-based; design: dose 300 mg/kg, route intraperitoneal; conditions: in vivo
Procedure, shortened: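 Intraperitoneal dosing in mice at 30, 100 and 300 mg/kg. Neurological deficit was scored by the rotating rod procedure at 0.5 and 4 h, with observation for other pathological signs. Results were recorded as animals showing neurotoxicity over total animals at each dose.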

SMILES	IC50 [1]	IC50 (CCRF-CEM)	IC50 (L1210)	Activity (Mus musculus [2])	Activity (Mus musculus [3])
COc1ccc(/C=C/C(=O)c2ccc(N3C(=O)C=CC3=O)cc2)cc1OC	202 µM	220 µM	157 µM	–	–
O=C(O)c1ccc(/C=C/C(=O)c2ccc(N3C(=O)C=CC3=O)cc2)cc1	178 µM	133 µM	135 µM	Toxic	Toxic
O=C(/C=C/c1ccc2c(c1)OCO2)c1ccc(N2C(=O)C=CC2=O)cc1	214 µM	258 µM	160 µM	–	–
O=C(/C=C/c1ccc(Cl)c(Cl)c1)c1ccc(N2C(=O)C=CC2=O)cc1	8.8 µM	7.7 µM	6.5 µM	–	–
Cc1ccc(/C=C/C(=O)c2ccc(N3C(=O)C=CC3=O)cc2)cc1	2.4 µM	4.1 µM	1.5 µM	–	–
COc1ccc(/C=C/C(=O)c2ccc(N3C(=O)C=CC3=O)cc2)cc1	7.9 µM	8.4 µM	9.8 µM	–	Non-toxic
O=C(/C=C/c1ccc([N+](=O)[O-])cc1)c1ccc(N2C(=O)C=CC2=O)cc1	> 500 µM	> 500 µM	> 500 µM	–	–
O=C(/C=C/c1ccc(Cl)cc1)c1ccc(N2C(=O)C=CC2=O)cc1	7.5 µM	7.5 µM	7.3 µM	–	–
O=C(/C=C/c1ccccc1)c1ccc(N2C(=O)C=CC2=O)cc1	9.5 µM	9.8 µM	8.6 µM	–	–
